Source: PubChem
FN deposition inh: fibronectin deposition inhibition; AH1F fibroblasts, Alexa488-fibronectin deposition fluorescence, overnight; inhibition, % at 12.6 µM; 350,000 tested, 0.086% active; AID 743247;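 active = mean inhibition across replicates of 30% or more, regardless of how many single replicates reach that level; inconclusive = mean under 30% yet at least half of replicates reach 30%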
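Measured by – fluorescence 485/525 nm · System – AH1F fibroblast monolayer, labelled fibronectin deposition · Amount – 10000 cells per well · Buffer or medium – serum-reduced DMEM (2% serum) · Doses – single dose, pinned · Also added – fluorescent fibronectin at 24 nM final · Schedule – 1 h cell attachment, overnight exposure to compound and label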
DENV2 CPE rescue: protects cells from dengue virus 2 cytopathic effect | DENV2-infected cells, cytopathic effect rescue, plate reader | CPE inhibition, % at 9.99 µM | 350,000 tested, 1.7% active; in the data active = CPE inhibition above about 20%, passing the limit was not always enough; inconclusive = no clear call, values can overlap the other calls; tested in BHK-21 cells
Cneo AK release: Cryptococcus neoformans lysis via adenylate kinase release | AID 651654 | 360,000 tested, 0.2% active | lysis activity, % at 15 µM | C. neoformans lysis, adenylate kinase release luminescence, 4 h; normalised: neutral wells 0, clomiphene wells 100;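 active = mean lysis activity across replicates of at least 80%, whatever share of replicates individually reach that level; inactive = mean lysis activity below 80%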
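Assay system: C. neoformans cells. Amount: yeast cell density of 5 × 10^6 cells/mL. Technique: AK luminescence. Buffer or medium: YPD. Times: static 4 h at 37 °C with compound, 1 h detection. Dosing: single-point compound dose. Read-out: lysis from increased AK signal.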
CFTR F508del cor: CFTR F508del correction in bronchial cells; CFBE cells, YFP halide quenching; stimulated with forskolin plus potentiator P3; % fluorescence drop versus neutral controls; activity (quench increase), % at 7.58 µM; 350,000 tested, 0.36% active; AID 720511;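 active = mean added fluorescence quench of at least 8% versus neutral control, with both replicates also reaching 8%; inconclusive = only one of the mean or replicate conditions met; inactive = mean below 8% and not both replicates reaching 8%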;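 also: cells transiently co-express mutant CFTR-F508del with the halide-sensitive YFP; corrector assay measuring rescue of mutant channel to the surface after 24 h compound exposure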
PGC1a acetyl inh: modulators of PGC1a acetylation. U2OS PGC1a acetylation, AlphaScreen anti-acetyl-lysine; with virally co-expressed GCN5 acetyltransferase. inhibition, % at 15.6 µM. 350,000 tested, 0.17% active. AID 651687;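 active = every replicate shows inhibition of at least 40%; inconclusive = mean inhibition at least 40% but some replicate below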
Xi reactivation: reactivates the inactive X chromosome in mouse fibroblasts. XiGFP mouse fibroblasts, % GFP-positive cells imaging, 3 d; cells co-treated with 5-aza-dC sensitizer; scaled so ellipticine positive control = 100%. activation, % at 7.58 µM. 360,000 tested, 0.055% active. AID 743238;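 active = mean normalized replicate activation at least 10% and every replicate at or above 10%; inconclusive = only one of the two criteria met; inactive = mean below 10% and not all replicates reach 10%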
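Material: SV40-immortalized XiGFP fibroblast cells, line 68-5-11 | Buffer or medium: DMEM containing 5-aza-dC | Dosing: One concentration, pinned | Times: 3 d treatment, 15 min room-temperature fixation | Controls: Ellipticine 6 µM positive control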
Of the large screens only hits and unclear results are named; the others gave an inactive call; ! = not confirmed by another sample. Rows were chosen to be rich in hits. Some 1.9% of all compounds tested hit in one or more screens of this group.

Cc1cc(F)ccc1C(O)c1ncc(-c2ccccc2C(F)(F)F)[nH]1 (configuration not stated)	DENV2 CPE rescue 60 (no result: PGC1a acetyl inh)
CCOC(=O)c1sc(Nc2nc(C)cc(C)n2)nc1C	CFTR F508del cor 12.9 (no result: Cneo AK release, PGC1a acetyl inh)
Cc1ccc(NC(=O)C2CCN(S(C)(=O)=O)CC2)cc1Cl	DENV2 CPE rescue 29
CCCNC(=O)C1(C)CCCN(Cc2ccc(C#N)cc2)C1 (configuration not stated)	DENV2 CPE rescue 48
O=C1c2ccccc2NC(c2ccc(Br)s2)N1O (configuration not stated)	DENV2 CPE rescue 53 (no result: Cneo AK release, PGC1a acetyl inh)
C[C@@H]1CCCCO[C@@H](CN(C)C(=O)CCC(F)(F)F)[C@H](C)CN([C@H](C)CO)C(=O)c2cc(NS(=O)(=O)c3ccc(Cl)cc3)ccc2O1	none
CCOc1ccc(CC(=O)N/N=C(\C)c2cccnc2)cc1OCC	DENV2 CPE rescue 78 (no result: FN deposition inh, PGC1a acetyl inh)
NC(=O)CC(NC(=O)Cc1cccc2ccccc12)c1ccc(N2CCC(N3CCCCC3)CC2)c([N+](=O)[O-])c1 (configuration not stated)	DENV2 CPE rescue 23
C[C@H](CO)N1C[C@H](C)[C@H](CN(C)C(=O)C2CCCCC2)Oc2cc(C#C[C@@H](C)O)ccc2S1(=O)=O	none (no result: FN deposition inh)
COc1cc2cc(C[C@H](C)O)oc(=O)c2cc1OC	none (no result: DENV2 CPE rescue)
C[C@@H]1CN([C@H](C)CO)C(=O)Cc2cc(NC(=O)Cn3cnnn3)ccc2O[C@H]1CN(C)C(=O)Nc1ccc(C(F)(F)F)cc1	DENV2 CPE rescue 30
C#Cc1ccc([C@@H]2C=C(C(=O)NCc3nc4ccccc4[nH]3)O[C@H](OCC)[C@H]2CCCO)cc1	DENV2 CPE rescue 22! (no result: PGC1a acetyl inh)
COCC(=O)Nc1ccc2c(c1)C(=O)N(C)[C@@H]1CC[C@H](CC(=O)NC3CCCC3)O[C@H]1CO2	none
CCCNC(=O)Nc1ccc2c(c1)C(=O)N(C)C[C@H](OC)[C@@H](C)CN(Cc1cccnc1)[C@H](C)CO2	Cneo AK release 81
C[C@H]1CN([C@@H](C)CO)C(=O)c2cc(C#CC3CC3)cnc2O[C@H]1CN(C)C(=O)Cc1ccccn1	none (no result: FN deposition inh)
CCn1nc(C)c(/C=C/C(=O)Nc2ccc(C)cc2C)c1C	DENV2 CPE rescue 89 (no result: Cneo AK release, PGC1a acetyl inh)
COc1ccc2c3c(n(C)c2c1)[C@@H](CO)N(Cc1ccccc1F)CC31CCN(CC2CC2)CC1	none (no result: FN deposition inh, Cneo AK release)
C[C@@H]1CN(C)C(=O)c2cccnc2O[C@H]1CN(C)S(C)(=O)=O	none (no result: DENV2 CPE rescue, Cneo AK release, CFTR F508del cor, PGC1a acetyl inh)
COC(=O)CSc1nnc(-c2ccc(NS(=O)(=O)c3ccccc3)cc2)o1	none (no result: FN deposition inh, DENV2 CPE rescue, CFTR F508del cor, Xi reactivation)
CCCC(=O)Nc1ccc2c(c1)C(=O)N(C)[C@@H]1CC[C@H](CC(=O)NCCCN(C)C)O[C@H]1CO2	none
O=C(CC1CC1)N[C@H]1CC[C@H](CCNS(=O)(=O)c2ccc(Cl)cc2)O[C@@H]1CO	none
Cc1cc(C)c2nc(N3CCN(C(=O)c4cccs4)CC3)sc2c1	Cneo AK release 148 (no result: PGC1a acetyl inh)
O=C(C[C@H]1C[C@@H]2c3cc(NC(=O)C4CCC4)ccc3O[C@@H]2[C@@H](CO)O1)NCc1ccc2c(c1)OCO2	none
O=[N+]([O-])c1ccccc1S(=O)(=O)Nc1ccc(-c2ccc3nncn3n2)cc1	none (no result: Cneo AK release, PGC1a acetyl inh)
CC(C)(C)C(=O)/C=c1\s/c(=C\c2ccc(-c3ccc([N+](=O)[O-])cc3)o2)c(=O)n1CC(=O)NC(N)=O	Xi reactivation 110 (no result: PGC1a acetyl inh)
CCCC#Cc1ccc2c(c1)O[C@@H](CN(C)C)[C@@H](C)CN([C@H](C)CO)S2(=O)=O	none
O=C(NN=Cc1c(O)ccc2ccccc12)C1CC1	none
C/C=C/c1ccc2c(c1)O[C@@H](CN(C)C(=O)c1cnccn1)[C@@H](C)CN([C@@H](C)CO)S2(=O)=O	none
CCN1C(=O)c2cccc3c(N)ccc(c23)C1=O	CFTR F508del cor 19 (no result: PGC1a acetyl inh)
CNC[C@H]1Oc2ccc(NC(=O)Nc3ccc(C(F)(F)F)cc3)cc2CC(=O)N([C@@H](C)CO)C[C@H]1C	none
C[C@@H]1CN([C@H](C)CO)C(=O)c2cc(NC(=O)Nc3cccc4ccccc34)ccc2O[C@H]1CN(C)S(=O)(=O)c1cn(C)cn1	DENV2 CPE rescue inconclusive (no result: FN deposition inh, Cneo AK release)
O=C(Nc1ccc(-c2csc(Nc3cccc(C(F)(F)F)c3)n2)cc1)c1ccccc1	none (no result: PGC1a acetyl inh)
COc1ccc2c3c([nH]c2c1)[C@H](CO)N(Cc1ccccc1F)CC31CN(C(=O)C2CCCC2)C1	DENV2 CPE rescue 24, CFTR F508del cor inconclusive (no result: FN deposition inh, Cneo AK release, PGC1a acetyl inh)
CCCCNC(=O)CSc1nc2ccc(C)cc2[nH]1	CFTR F508del cor 17 (no result: Cneo AK release)
COc1ccc2c3c(n(C)c2c1)[C@H](CO)N(S(C)(=O)=O)CC31CN(CC2CCOCC2)C1	none (no result: Cneo AK release)
C[C@@H]1CN([C@@H](C)CO)C(=O)Cc2cc(NC(=O)CCC(F)(F)F)ccc2O[C@H]1CN(C)Cc1ccccc1	none (no result: FN deposition inh, PGC1a acetyl inh)
CO[C@@H](CN(C)Cc1ccc2c(c1)OCO2)[C@@H](C)CN(C(=O)c1ccccc1)[C@H](C)CO	DENV2 CPE rescue inconclusive, Cneo AK release 96
C[C@H](CO)N1C[C@H](C)[C@H](CN(C)C(=O)NC2CCCCC2)OCCCC[C@H](C)Oc2ccc(NS(=O)(=O)c3cn(C)cn3)cc2C1=O	Cneo AK release 90 (no result: FN deposition inh, DENV2 CPE rescue, PGC1a acetyl inh)
Cc1noc(C)c1S(=O)(=O)N(C)C[C@H]1OCCCC[C@@H](C)Oc2ccc(NC(=O)Nc3ccccc3)cc2C(=O)N([C@@H](C)CO)C[C@H]1C	DENV2 CPE rescue inconclusive
CCCNC(=O)C[C@H]1CC[C@@H]2[C@H](COC[C@H](O)CN2C(=O)CC)O1	DENV2 CPE rescue 83
COCC(=O)N1C[C@@H](C)[C@H](OC)CN(C)C(=O)c2cc(NC(=O)C3CCC3)ccc2OC[C@@H]1C	DENV2 CPE rescue 23
CN1c2ccc(C3=CCCCC3)cc2[C@H]2[C@H](CCN2C(=O)C2CC2)[C@@H]1CO	DENV2 CPE rescue 46 (no result: FN deposition inh, Cneo AK release, Xi reactivation)
C=CCN1Cc2ccccc2[C@@H]2OC(c3ccc(OCCCO)cc3)=N[C@]2(Cc2ccccc2)C1=O	none (no result: FN deposition inh, Xi reactivation)
O=C(C1CCCCC1)N1CC2(C1)[C@H](c1ccccc1)[C@H](CO)N2Cc1ccc(Cl)cc1	CFTR F508del cor inconclusive (no result: Cneo AK release)
Cc1noc(C)c1NC(=O)Nc1ccc2c(c1)C(=O)N([C@H](C)CO)C[C@@H](C)[C@H](CN(C)S(C)(=O)=O)OCCCC[C@@H](C)O2	Cneo AK release 103.1 (no result: FN deposition inh)
O=C1C=CC2(O[C@H](c3ccccc3)[C@@H](c3ccccc3)O2)[C@H](Sc2ccccc2O)C1	FN deposition inh 44.8 (no result: Cneo AK release, PGC1a acetyl inh)
C[C@H](CO)N1C[C@H](C)[C@H](CN(C)C)Oc2ncc(C#CC3CC3)cc2C1=O	DENV2 CPE rescue 102
CCc1nc(N)nc(N)c1-c1ccc(Cl)c([N+](=O)[O-])c1	CFTR F508del cor 9.1 (no result: Cneo AK release, PGC1a acetyl inh)
